# From ChEMBL document CHEMBL1122831, “Synthesis and structure-activity relationships of novel arylfluoroquinolone antibacterial agents” (1985)
# Tests used:
# Type in all cases: functional
# [1] = tested on: Staphylococcus aureus; experiment: Minimum inhibition concentration in vitro determined against Staphylococcus aureus CMX 686B
# Outline: (§1)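 Agar dilution on brain-heart infusion (BHI) agar with twofold dilutions from a 2000 µg/mL stock, giving final test concentrations of 200-0.005 µg/mL. Organisms were grown overnight in BHI broth at 36 °C, and about 10⁴ organisms were inoculated per plate. Plates were incubated 18 h at 36 °C. MIC was the lowest concentration with no visible growth.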
# [2] = tested on: Pseudomonas aeruginosa; experiment: Minimum inhibition concentration in vitro determined against Pseudomona aeruginosa K799/WT; outline: as §1
# [3] = tested on: Klebsiella aerogenes; experiment: Minimum inhibition concentration in vitro determined against Enterobacteri aerogenes ATCC 13048; outline: as §1
# [4] = tested on: Klebsiella pneumoniae; experiment: Minimum inhibition concentration in vitro determined against Klebsiella pneumoniae 8045; outline: as §1
# [5] = tested on: Pseudomonas aeruginosa; experiment: Minimum inhibition concentration in vitro determined against Pseudomona aeruginosa 5007; outline: as §1
# [6] = tested on: Escherichia coli; experiment: Minimum inhibition concentration in vitro determined against Escherichia coli juhl; conditions: Escherichia coli; read-out: MIC; outline: as §1
# [7] = tested on: Staphylococcus epidermidis; experiment: Minimum inhibition concentration in vitro determined against Staphylococcus epidermidis 3519; outline: as §1
# [8] = tested on: Staphylococcus aureus; experiment: Minimum inhibition concentration in vitro determined against Staphylococcus aureus ATCC 6538P; outline: as §1
# [9] = tested on: Acinetobacter; experiment: Minimum inhibition concentration in vitro determined against Acinetobacter sp CMX669; outline: as §1
# [10] = tested on: Streptococcus pyogenes; experiment: Minimum inhibition concentration in vitro determined against Streptococcus pyogenes 930; outline: as §1
# [11] = tested on: Enterococcus faecium; experiment: Minimum inhibition concentration in vitro determined against Streptococcus faecium ATCC 8043; outline: as §1
SMILES,MIC [1] [µg/mL],MIC [2] [µg/mL],MIC [3] [µg/mL],MIC [4] [µg/mL],MIC [5] [µg/mL],MIC [6] [µg/mL],MIC [7] [µg/mL],MIC [8] [µg/mL],MIC [9] [µg/mL],MIC [10] [µg/mL],MIC [11] [µg/mL]
CN1CCN(c2cc3c(cc2F)c(=O)c(C(=O)O)cn3-c2ccc(Br)cc2)CC1,3.1,25,12.5,3.1,50,6.2,3.1,3.1,12.5,50,100
Cc1ccc(-n2cc(C(=O)O)c(=O)c3cc(F)c(N4CCN(C)CC4)cc32)cc1,1.56,12.5,3.1,0.78,12.5,1.56,3.1,1.56,1.56,12.5,50
O=C(O)c1cn(-c2ccc(F)cc2)c2cc(N3CCCNCC3)c(F)cc2c1=O,0.78,3.1,0.39,0.1,1.56,0.2,1.56,0.78,1.56,6.2,12.5
CN1CCN(c2cc3c(cc2F)c(=O)c(C(=O)O)cn3-c2ccccc2F)CC1,1.56,6.2,0.78,0.39,6.2,0.78,1.56,1.56,0.78,12.5,12.5
CN1CCN(c2cc3c(cc2F)c(=O)c(C(=O)O)cn3-c2cccc(F)c2)CC1,12.5,50,6.2,3.1,50,6.2,12.5,12.5,50,25,50
CN1CCN(c2cc3c(cc2F)c(=O)c(C(=O)O)cn3-c2ccc(Cl)cc2)CC1,1.56,6.2,1.56,0.78,12.5,1.56,1.56,1.56,1.56,12.5,100
COc1ccc(-n2cc(C(=O)O)c(=O)c3cc(F)c(N4CCN(C)CC4)cc32)cc1,12.5,100,50,12.5,200,50,50,12.5,50,50,100
CN1CCN(c2cc3c(cc2F)c(=O)c(C(=O)O)cn3-c2ccc(O)cc2)CC1,0.1,0.39,0.2,0.05,0.39,0.1,0.2,0.05,0.39,0.2,0.39
O=C(O)c1cn(-c2ccccc2)c2cc(N3CCNCC3)c(F)cc2c1=O,0.39,1.56,0.39,–,0.78,0.2,1.56,0.39,0.78,1.56,12.5
CNC1CCN(c2cc3c(cc2F)c(=O)c(C(=O)O)cn3-c2ccc(F)cc2)C1 (stereo unspecified),3.1,50,3.1,0.78,50,3.1,6.2,3.1,6.2,12.5,25
Cc1cccc(C)c1-n1cc(C(=O)O)c(=O)c2cc(F)c(N3CCN(C)CC3)cc21,> 100,> 100,> 100,> 100,> 100,> 100,> 100,> 100,> 100,> 100,> 100
CCCCN1CCN(c2cc3c(cc2F)c(=O)c(C(=O)O)cn3-c2ccc(F)cc2)CC1,0.78,12.5,1.56,0.39,12.5,1.56,1.56,0.78,3.1,6.2,12.5

# Other lines, results leading:
MIC [1] [µg/mL],MIC [2] [µg/mL],MIC [3] [µg/mL],MIC [4] [µg/mL],MIC [5] [µg/mL],MIC [6] [µg/mL],MIC [7] [µg/mL],MIC [8] [µg/mL],MIC [9] [µg/mL],MIC [10] [µg/mL],MIC [11] [µg/mL],SMILES
0.1,1.56,0.39,0.1,1.56,0.2,0.39,0.1,0.1,0.78,0.78,CN1CCN(c2cc3c(cc2F)c(=O)c(C(=O)O)cn3-c2ccc(F)cc2F)CC1
0.78,3.1,1.56,0.2,6.2,0.78,0.78,0.78,1.56,3.1,12.5,CN1CCN(c2cc3c(cc2F)c(=O)c(C(=O)O)cn3-c2ccccc2)CC1
0.1,3.1,0.78,0.39,3.1,0.39,0.2,0.1,0.78,1.56,1.56,O=C(O)c1cn(-c2ccc(F)cc2)c2cc(N3CCOCC3)c(F)cc2c1=O
0.39,6.2,1.56,0.78,6.2,0.78,0.39,0.1,3.1,0.78,1.56,CC(=O)NC1CCN(c2cc3c(cc2F)c(=O)c(C(=O)O)cn3-c2ccc(F)cc2)C1 (stereo unspecified)
0.1,3.1,1.56,0.39,6.2,0.39,0.39,0.1,1.56,1.56,1.56,O=C(O)c1cn(-c2ccc(F)cc2)c2cc(N3CCC(O)CC3)c(F)cc2c1=O
0.2,6.2,3.1,1.56,6.2,1.56,0.39,0.2,1.56,1.56,3.1,O=C(O)c1cn(-c2ccc(F)cc2)c2cc(N3CCCCC3)c(F)cc2c1=O
0.1,1.56,0.78,0.39,1.56,0.78,0.2,0.1,0.78,0.78,0.78,O=C(O)c1cn(-c2ccc(F)cc2)c2cc(N3CCCC3)c(F)cc2c1=O
0.39,3.1,0.78,0.39,3.1,0.39,0.78,0.39,0.78,1.56,3.1,CN(C)C1CCN(c2cc3c(cc2F)c(=O)c(C(=O)O)cn3-c2ccc(F)cc2)CC1
0.05,0.2,0.05,0.02,0.2,0.02,0.05,0.05,0.2,0.1,0.78,NC1CCN(c2cc3c(cc2F)c(=O)c(C(=O)O)cn3-c2ccc(F)cc2)C1 (stereo unspecified)
0.39,12.5,0.78,0.2,25,0.39,0.39,0.39,0.78,3.1,25,CN(C)C1CCN(c2cc3c(cc2F)c(=O)c(C(=O)O)cn3-c2ccc(F)cc2)C1 (stereo unspecified)
0.2,12.5,3.1,1.56,12.5,1.56,0.78,0.2,12.5,1.56,3.1,CC(=O)N1CCN(c2cc3c(cc2F)c(=O)c(C(=O)O)cn3-c2ccc(F)cc2)CC1
0.39,3.1,1.56,0.39,6.2,0.39,0.78,0.2,12.5,0.78,1.56,O=C1CN(c2cc3c(cc2F)c(=O)c(C(=O)O)cn3-c2ccc(F)cc2)CCN1
0.05,3.1,0.78,0.39,3.1,0.78,0.1,0.05,0.78,0.78,0.78,O=C(O)c1cn(-c2ccc(F)cc2)c2cc(N3CCSCC3)c(F)cc2c1=O
0.2,0.78,0.39,0.2,1.56,0.39,0.2,0.1,0.39,0.39,0.78,CN1CCN(c2cc3c(cc2F)c(=O)c(C(=O)O)cn3-c2ccc(F)cc2)CC1=O
0.2,12.5,3.1,0.78,12.5,1.56,0.78,0.2,6.2,1.56,6.2,CCC(=O)N1CCN(c2cc3c(cc2F)c(=O)c(C(=O)O)cn3-c2ccc(F)cc2)CC1
